From ChEMBL document CHEMBL1122411 (J Med Chem, 1983)

How the values were obtained:
[1] = test system: L1210; test: Cytotoxicity against L1210 cells; type: functional; details: Mus musculus, read-out: ID50 (the source's name)
[2] = test system: Mus musculus; test: Weight change on day 7 in L1210 Lymphoid Leukemia in mice at a dose of 8 mg/kg/day (1dx9); type: functional
Summary of the method: (§1)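 Male B6D2F1J mice (20–25 g) were inoculated i.p. with 10⁵ L1210 ascites cells on day 0 and randomized into groups of 5. Drug in water at pH 7.5–8.0 was given i.p. daily for 9 days (qd×9) from day 1. Animals were weighed after 7 days, and the % body-weight change was recorded under a standard NCI protocol.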

[3] = organism: Mus musculus; test: Percentage increase in life span after 13-18 days; type: functional
Summary of the method: (§2)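 Male B6D2F1J mice (20–25 g), randomized after i.p. inoculation with 10^5 L1210 ascitic leukemia cells on day 0. Drug in water, pH 7.5–8.0, given i.p. on a q2d×5, qd×9 (from day 1) or b.i.d.×10 schedule; 5 mice per group. %ILS = [(T/C) − 1]100 from median survival days of treated versus control mice. Range is survival days.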

[4] = test system: Mus musculus; test: Toxicity in mice after 14-22 days at a dose of 8 mg/kg/day; value is 14/8.5; type: functional
[5] = test system: Mus musculus; test: Toxicity in mice after 11-16 days at a dose of 2 mg/kg/day; value is 12/8.5; type: functional
[6] = organism: Mus musculus; test: Percentage increase in life span after 10-22 days; type: functional; summary of the method: as §2
[7] = test system: Mus musculus; test: Toxicity in mice after 10-22 days at a dose of 40 mg/kg/day; value is 15/9; type: functional
[8] = test system: Mus musculus; test: Weight change on day 7 in L1210 Lymphoid Leukemia in mice at a dose of 2 mg/kg/day (1dx9); type: functional
Summary of the method: (§3)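 Male B6D2F₁J mice (20–25 g) bearing ip L1210 ascites (10⁵ cells, day 0) were used, 5 per group. Drug was given ip in water at pH 7.5–8.0 from day 1 on q2d×5, qd×9 or b.i.d.×10 schedules. Animals were weighed after 7 days and percent weight change recorded.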

[9] = test system: Carboxypeptidase G1 (Pseudomonas); test: Tested for substrate activity of compound for Carboxypeptidase G1
[10] = organism: Mus musculus; test: Percentage increase in life span after 10-23 days; type: functional; summary of the method: as §2
[11] = organism: Mus musculus; test: Percentage increase in life span after 14-22 days; type: functional; summary of the method: as §2
[12] = organism: Mus musculus; test: Percentage increase in life span after 11-16 days; type: functional; summary of the method: as §2
[13] = test system: Mus musculus; test: Toxicity in mice after 13-18 days at a dose of 20 mg/kg/day; value is 13/9; type: functional
[14] = molecular target: T1, Dihydrofolate reductase (Mus musculus) (UniProt P00375); test: Binding affinity to Dihydrofolate reductase of L1210 cell line using [H]MTX as radioligand; type: cell-based
T1 sequence (whole entry): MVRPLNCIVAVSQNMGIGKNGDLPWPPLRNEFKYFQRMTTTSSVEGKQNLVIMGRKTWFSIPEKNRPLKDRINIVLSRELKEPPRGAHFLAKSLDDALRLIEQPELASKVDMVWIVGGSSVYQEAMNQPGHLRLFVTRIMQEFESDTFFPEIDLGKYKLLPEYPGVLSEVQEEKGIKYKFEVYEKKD
Summary of the method: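 Competitive [³H]MTX binding to dihydrofolate reductase from L1210 leukemia. Ascites cells from tumor-bearing mice were washed and lysed before use. The assay ran at 37 °C in 0.1 M potassium phosphate, pH 6.8. ID₅₀ was read as inhibition of radioligand binding, with MTX included in each experiment.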

[15] = Tested for substrate activity of compound for Carboxypeptidase G1; set-up: species or system Mus musculus
Summary of the method: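 Cleavage by carboxypeptidase G₁ was followed as the A320 change on release of the pteroate. Conditions were 37 °C in 0.05 M potassium phosphate, pH 6.7, with 100 μM ZnSO₄. Enzyme was diluted in 1% BSA to give ΔA320 of 0.02–0.2/min. Km and Vmax came from Lineweaver-Burk plots. Ki came from competitive runs varying analogue against fixed MTX, or vice versa.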

[16] = test system: Mus musculus; test: Weight change on day 7 in L1210 Lymphoid Leukemia in mice at a dose of 4 mg/kg/day (1dx9); type: functional; summary of the method: as §3
[17] = test system: Mus musculus; test: Weight change on day 7 in L1210 Lymphoid Leukemia in mice at a dose of 20 mg/kg/day (qdx9); type: functional; summary of the method: as §3
[18] = test system: Mus musculus; test: Weight change on day 7 in L1210 Lymphoid Leukemia in mice at a dose of 40 mg/kg/day (qdx9); type: functional; summary of the method: as §1
[19] = molecular target: T1, Dihydrofolate reductase (Mus musculus)
[20] = organism: Mus musculus; test: Percentage increase in life span after 12-20 days; type: functional; summary of the method: as §2
[21] = test system: Mus musculus; test: Toxicity in mice after 10-24 days at a dose of 20 mg/kg/day; value is 18/9; type: functional
[22] = molecular target: T1, Dihydrofolate reductase (Mus musculus); test: Binding affinity to Dihydrofolate reductase of L1210/R71 using spectrophotometric assay
Summary of the method: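 The enzyme was isolated from MTX-resistant L1210/R71 cultured cells and purified on MTX-agarose. The assay measured ΔA340 at 22 °C in 0.1 M Tris, pH 7.0, with 62 nM enzyme. Enzyme was preincubated 2 min with inhibitor and NADPH, and dihydrofolate was then added to start the reaction. ID₅₀ determined.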

[23] = test system: Mus musculus; test: Toxicity in mice after 10-23 days at a dose of 40 mg/kg/day; value is 21/9; type: functional
[24] = test system: Mus musculus; test: Toxicity in mice after 12-20 days at a dose of 4 mg/kg/day; value is 13/8.5; type: functional
[25] = molecular target: Dihydrofolate reductase (Lactobacillus casei) (UniProt P00381); details: Lacticaseibacillus casei
[26] = organism: Mus musculus; test: Percentage increase in life span after 10-24 days; type: functional; summary of the method: as §2
[27] = molecular target: Dihydrofolate reductase (Lactobacillus casei) (UniProt P00381); details: Lacticaseibacillus casei; remark: listed apart in the source
[28] = test system: Mus musculus; test: Weight change on day 7 in L1210 Lymphoid Leukemia in mice at a dose of 20 mg/kg/day (qdx5); type: functional; details: in the assay text read “q2dx5” for “qdx5”; summary of the method: as §3

Dihydrofolate reductase (Lactobacillus casei), sequence (P00381 whole entry): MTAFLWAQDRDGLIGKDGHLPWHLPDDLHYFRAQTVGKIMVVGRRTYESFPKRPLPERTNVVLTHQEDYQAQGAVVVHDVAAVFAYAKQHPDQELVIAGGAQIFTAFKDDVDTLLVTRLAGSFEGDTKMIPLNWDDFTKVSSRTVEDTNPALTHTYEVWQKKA

CN(Cc1cnc2nc(N)nc(N)c2n1)c1ccc(C(=O)NC(CCCCC(=O)O)C(=O)O)cc1 (centres undefined) gave an IC50 [1] of 10 nM, a Weight change [2] of 4% and an ILS [3] of 44%. For the same compound, the T/C [4] was 14, the T/C [5] was 12 and the ILS [6] was 67%. It also gave a T/C [7] of 15, a Weight change [8] of 10% and a Km [9] of 481 µM. The Vmax [9] was 0.44 min⁻¹, the ILS [10] was 133% and the ILS [11] was 65%. The ILS [12] was 41%, the T/C [13] was 13 and the ID50 [14] was 2.8 nM. For the same compound, the Ki [15] was 22000 nM, the Weight change [16] was 4% and the Weight change [17] was -2%. The Weight change [18] was -4%, the ID50 [19] was 6.9 nM and the ILS [20] was 52%. The T/C [21] was 18, the ID50 [22] was 39 nM and the T/C [23] was 21. It also gave a T/C [24] of 13, an ID50 [25] of 18 nM and an ILS [26] of 100%. The ID50 [27] was 6.3 nM and the Weight change [28] was 6%.
